# Calls of active or inactive are those of the source. No cut-off for these calls is given here.
# Columns and labels:
# MOLT-4 = experiment: Anticancer activity against human MOLT-4 cells assessed as cell growth inhibition at 10 uM measured after 48 hrs by SRB assay relative to control; format: functional; conditions: read-out: GI
# In short: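 NCI 60-cell-line screen. Cells in RPMI with 5% FBS were plated at 5,000–40,000 cells/well by doubling time and preincubated 24 h at 37 °C. Compound was added at a single 10 µM for 48 h, then cells were fixed with cold TCA (10% final) and stained with 0.4% SRB. Absorbance at 515 nm gave percent growth versus untreated control and time-zero cells.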
# HFF = experiment: Cytotoxicity against HFF assessed as inhibition of cell proliferation by MTS assay; format: cell-based, Homo sapiens; conditions: Homo sapiens, HFF; read-out: IC50
# A-375 [1] = experiment: Cytotoxicity against human A-375 cells assessed as inhibition of cell proliferation measured after 48 hrs by MTS assay; format: functional, cell-based; conditions: A-375, 48 h
# In short: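 Cells were exposed to a dose range of inhibitor for 48 h, and viability was read by MTS assay in triplicate. GI50 was taken as the concentration giving 50% growth inhibition, averaged from three independent experiments. A375 was cultured in RPMI-1640 with Glutamax. A549 and NCI-H157 were kept in RPMI-1640, and MIA PaCa-2 and U87-MG in DMEM.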
# [2] = Drug metabolism in pH 7.4 phosphate buffer assessed as nitric oxide release at 100 uM measured after 48 hrs by Griess reagent based colorimetric method
# In short: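 Compound at 100 µM was held at room temperature in pH 7.4 phosphate buffer with 5 mM DTT and 2% DMSO for 2 or 48 h. Griess reagent was added, and after 30 min absorbance was read at 548 nm. NO release (mol NO/mol compound) was derived from a sodium nitrite calibration curve.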
# [3] = target: T1, Signal transducer and activator of transcription 3 (Homo sapiens, UniProt P40763); experiment: Displacement of FAM-labeled 5-GpYLPQTV-NH2 from recombinant GST-tagged STAT3 (unknown origin) preincubated for 30 mins followed by FAM-labeled 5-GpYLPQTV-NH2 addition and measured after 30 mins by fluorescence assay; conditions: for inhibition: time 60.0 min
# T1 sequence (P40763 whole entry): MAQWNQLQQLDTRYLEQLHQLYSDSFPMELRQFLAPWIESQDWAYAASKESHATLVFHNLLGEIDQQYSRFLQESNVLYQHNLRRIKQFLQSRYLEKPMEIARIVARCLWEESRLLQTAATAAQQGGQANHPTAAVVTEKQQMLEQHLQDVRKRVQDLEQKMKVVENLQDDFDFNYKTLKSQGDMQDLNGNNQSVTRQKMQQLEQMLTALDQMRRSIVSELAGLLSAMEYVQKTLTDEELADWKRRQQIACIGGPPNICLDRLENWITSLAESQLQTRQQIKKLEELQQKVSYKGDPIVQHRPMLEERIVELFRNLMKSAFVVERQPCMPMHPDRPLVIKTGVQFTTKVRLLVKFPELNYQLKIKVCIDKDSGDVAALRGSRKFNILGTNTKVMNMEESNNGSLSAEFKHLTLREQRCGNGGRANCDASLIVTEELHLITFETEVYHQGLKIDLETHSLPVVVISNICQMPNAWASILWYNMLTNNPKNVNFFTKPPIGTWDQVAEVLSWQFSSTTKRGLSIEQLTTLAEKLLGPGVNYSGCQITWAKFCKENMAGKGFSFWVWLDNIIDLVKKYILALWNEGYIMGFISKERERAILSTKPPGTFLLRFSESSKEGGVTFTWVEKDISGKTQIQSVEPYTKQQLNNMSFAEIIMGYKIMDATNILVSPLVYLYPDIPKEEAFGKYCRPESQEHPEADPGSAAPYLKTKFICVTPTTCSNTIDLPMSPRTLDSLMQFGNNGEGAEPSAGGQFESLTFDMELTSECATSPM
# In short: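 GST-STAT3 (2 µM) was bound to GST beads for 1 h at 4 °C in PBS with 0.1% β-mercaptoethanol, then washed. Bead slurry was incubated with compound dilutions (2.25% DMSO, duplicate) and FAM-GpYLPQTV-NH2 peptide. Resin was washed by vacuum filtration and fluorescence read at ex 485/em 535 nm. % displacement was set against the no-compound signal; two independent experiments.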
# [4] = target: Tyrosine-protein kinase JAK2 (Homo sapiens) (UniProt O60674); experiment: Inhibition of JAK2 phosphorylation in human A-375 cells at 5 to 50 uM after 12 hrs by Western blotting analysis; format: cell-based; conditions: dose 5-50 µM
# Sequence of Tyrosine-protein kinase JAK2 (Homo sapiens) (O60674 whole entry): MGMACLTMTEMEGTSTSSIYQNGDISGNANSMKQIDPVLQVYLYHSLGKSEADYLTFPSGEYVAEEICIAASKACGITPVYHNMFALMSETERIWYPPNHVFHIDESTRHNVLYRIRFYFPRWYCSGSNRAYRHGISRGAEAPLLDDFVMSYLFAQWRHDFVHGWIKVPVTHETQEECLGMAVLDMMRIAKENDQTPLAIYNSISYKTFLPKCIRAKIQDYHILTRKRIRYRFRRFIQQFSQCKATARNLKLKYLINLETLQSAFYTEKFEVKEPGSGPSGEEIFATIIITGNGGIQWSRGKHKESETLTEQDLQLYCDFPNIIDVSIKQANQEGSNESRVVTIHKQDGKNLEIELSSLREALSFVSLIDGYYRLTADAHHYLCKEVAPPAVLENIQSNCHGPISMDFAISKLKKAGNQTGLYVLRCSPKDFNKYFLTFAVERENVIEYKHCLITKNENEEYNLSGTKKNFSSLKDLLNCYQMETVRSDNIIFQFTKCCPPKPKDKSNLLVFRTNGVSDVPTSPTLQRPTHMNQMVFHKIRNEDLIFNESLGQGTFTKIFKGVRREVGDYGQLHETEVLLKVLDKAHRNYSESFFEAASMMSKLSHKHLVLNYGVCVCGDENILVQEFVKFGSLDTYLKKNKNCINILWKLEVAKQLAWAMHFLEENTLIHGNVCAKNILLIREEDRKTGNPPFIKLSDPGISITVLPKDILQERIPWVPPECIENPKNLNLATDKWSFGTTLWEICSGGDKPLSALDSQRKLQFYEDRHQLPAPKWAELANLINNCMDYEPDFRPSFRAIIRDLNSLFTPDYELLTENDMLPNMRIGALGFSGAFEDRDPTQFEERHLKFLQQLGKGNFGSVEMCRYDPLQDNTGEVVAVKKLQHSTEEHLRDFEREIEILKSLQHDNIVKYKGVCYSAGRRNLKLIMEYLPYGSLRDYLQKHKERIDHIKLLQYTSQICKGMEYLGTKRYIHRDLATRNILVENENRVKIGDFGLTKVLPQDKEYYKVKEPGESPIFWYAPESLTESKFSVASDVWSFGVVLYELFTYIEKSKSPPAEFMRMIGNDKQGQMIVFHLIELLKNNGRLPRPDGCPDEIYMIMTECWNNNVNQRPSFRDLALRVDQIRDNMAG
# In short: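 A375 cells were treated with 0, 5, 10 or 25 µM overnight (methods state 12 h) in RPMI-1640 with Glutamax. Lysates (60 µg protein) were run on 10% SDS-PAGE and immunoblotted for phospho-JAK2 or phospho-ERK1/2, with actin and/or vinculin as loading controls; performed twice.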
# [5] = target: Mitogen-activated protein kinase; ERK1/ERK2 (Homo sapiens) (UniProt P27361+P28482); experiment: Inhibition of ERK1/2 phosphorylation in human A-375 cells at 5 to 50 uM after 12 hrs by Western blotting analysis; format: cell-based; conditions: dose 5-50 µM
# Sequence of Mitogen-activated protein kinase; ERK1/ERK2 (Homo sapiens) (P27361 whole entry, looked up): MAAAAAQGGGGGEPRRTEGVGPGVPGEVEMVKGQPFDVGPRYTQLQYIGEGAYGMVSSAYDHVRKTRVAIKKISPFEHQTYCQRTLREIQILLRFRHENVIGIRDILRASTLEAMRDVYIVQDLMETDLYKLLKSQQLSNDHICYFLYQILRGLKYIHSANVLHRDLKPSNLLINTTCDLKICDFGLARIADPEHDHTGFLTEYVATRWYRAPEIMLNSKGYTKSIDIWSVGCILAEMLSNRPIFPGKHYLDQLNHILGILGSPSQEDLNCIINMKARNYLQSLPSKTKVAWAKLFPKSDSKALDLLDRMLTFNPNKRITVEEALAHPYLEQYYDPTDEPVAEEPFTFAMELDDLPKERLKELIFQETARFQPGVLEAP
# Sequence of Mitogen-activated protein kinase; ERK1/ERK2 (Homo sapiens) (P28482 whole entry, looked up): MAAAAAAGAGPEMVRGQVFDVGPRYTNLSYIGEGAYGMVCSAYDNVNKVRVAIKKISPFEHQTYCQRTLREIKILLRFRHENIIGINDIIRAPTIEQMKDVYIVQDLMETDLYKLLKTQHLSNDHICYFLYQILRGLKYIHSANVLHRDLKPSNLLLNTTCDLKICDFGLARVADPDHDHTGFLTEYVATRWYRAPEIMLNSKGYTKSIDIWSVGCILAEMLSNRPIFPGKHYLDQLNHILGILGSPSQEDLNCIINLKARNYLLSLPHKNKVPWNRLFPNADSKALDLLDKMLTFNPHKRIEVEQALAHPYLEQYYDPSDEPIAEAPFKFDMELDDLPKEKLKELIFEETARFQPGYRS
# [6] = target: Signal transducer and activator of transcription 6 (Homo sapiens) (UniProt P42226); experiment: Inhibition of STAT6 phosphorylation at Y641 residues in human A-375 cells at 50 uM after 20 hrs by Western blotting analysis; format: cell-based
# Sequence of Signal transducer and activator of transcription 6 (Homo sapiens) (P42226 whole entry): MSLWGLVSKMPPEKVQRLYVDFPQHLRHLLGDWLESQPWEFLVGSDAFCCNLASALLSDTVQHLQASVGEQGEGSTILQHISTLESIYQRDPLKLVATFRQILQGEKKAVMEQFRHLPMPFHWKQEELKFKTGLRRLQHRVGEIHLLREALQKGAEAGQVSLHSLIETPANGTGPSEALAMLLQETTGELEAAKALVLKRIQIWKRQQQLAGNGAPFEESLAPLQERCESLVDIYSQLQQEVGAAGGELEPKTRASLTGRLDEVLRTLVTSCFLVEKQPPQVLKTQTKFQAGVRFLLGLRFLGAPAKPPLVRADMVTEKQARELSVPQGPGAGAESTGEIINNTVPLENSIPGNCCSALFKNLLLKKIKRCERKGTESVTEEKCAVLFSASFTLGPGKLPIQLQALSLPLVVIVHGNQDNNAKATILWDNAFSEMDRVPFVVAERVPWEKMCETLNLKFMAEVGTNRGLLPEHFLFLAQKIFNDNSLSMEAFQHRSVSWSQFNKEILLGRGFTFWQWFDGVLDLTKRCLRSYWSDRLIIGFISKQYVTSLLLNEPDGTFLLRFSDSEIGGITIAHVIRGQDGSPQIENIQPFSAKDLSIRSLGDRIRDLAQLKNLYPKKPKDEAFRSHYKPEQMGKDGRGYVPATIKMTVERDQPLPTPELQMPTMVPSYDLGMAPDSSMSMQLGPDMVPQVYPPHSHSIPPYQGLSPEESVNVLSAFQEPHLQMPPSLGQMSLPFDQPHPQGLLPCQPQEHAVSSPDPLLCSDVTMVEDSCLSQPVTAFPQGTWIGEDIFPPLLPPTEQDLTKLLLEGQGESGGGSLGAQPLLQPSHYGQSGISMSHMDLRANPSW
# In short: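 A375 cells exposed to a dose range of inhibitor for 20 h (overnight), up to 50 µM; lysates immunoblotted for phospho-STAT1 Y701, phospho-STAT5 Y694 and phospho-STAT6 Y641, with actin and/or vinculin as loading controls.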
# A-375 [7] = experiment: Cell cycle arrest in human A-375 cells assessed as accumulation at G1-phase at 25 uM measured after 24 hrs by […] (reference value: 55.5 to 56.2%); format: functional
# A-375 [8] = experiment: Down regulation of cyclin D1 expression in human A-375 cells measured after 24 hrs by Western blot analysis; format: functional, cell-based; conditions: dose 5-50 µM
# In short: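 A375 cells were treated for one night with a dose range of inhibitor, lysed, and Cyclin D1 was detected by western blot.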
# [9] = target: T1, Signal transducer and activator of transcription 3; experiment: Inhibition of STAT3 phosphorylation at Y705 residue in human SB-590885-resistant 451Lu cells measured after 12 hrs by Western blot analysis; conditions: dose 10-25 µM
# In short: (§1)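 451 Lu and MEL 1617 pairs, sensitive and resistant; resistant lines maintained in RPMI with 1 µM PLX4720. Treated with 10 and 25 µM for 12 h versus DMSO. Lysates (60 µg protein, 10% SDS-PAGE) immunoblotted for Ser727- and Tyr705-phospho-STAT3, total STAT3, total PAX3, with actin.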
# [10] = target: T1, Signal transducer and activator of transcription 3; experiment: Inhibition of STAT3 phosphorylation at S727 residue in human SB-590885-resistant 451Lu cells measured after 12 hrs by Western blot analysis; conditions: dose 10-25 µM; in short: as §1
# [11] = target: T1, Signal transducer and activator of transcription 3; experiment: Inhibition of STAT3 phosphorylation at Y705 residue in human SB-590885-sensitive 451Lu cells measured after 12 hrs by Western blot analysis; conditions: dose 10-25 µM; in short: as §1
# [12] = target: T1, Signal transducer and activator of transcription 3; experiment: Inhibition of STAT3 phosphorylation at S727 residue in human SB-590885-sensitive 451Lu cells measured after 12 hrs by Western blot analysis; conditions: dose 10-25 µM; in short: as §1
# [13] = target: T1, Signal transducer and activator of transcription 3; experiment: Inhibition of STAT3 in human SB-590885-resistant 451Lu cells assessed as reduction in PAX3 expression measured after 12 hrs by Western blot analysis; conditions: dose 10-25 µM; in short: as §1
# [14] = target: T1, Signal transducer and activator of transcription 3; experiment: Inhibition of STAT3 phosphorylation at Y705 residue in human SB-590885-resistant MEL1617 cells at 10 to 25 uM measured after 12 hrs by Western blot analysis; format: cell-based; conditions: dose 10-25 µM; in short: as §1
# [15] = target: T1, Signal transducer and activator of transcription 3; experiment: Inhibition of STAT3 in human SB-590885-sensitive MEL1617 cells assessed as reduction in PAX3 expression at 10 to 25 uM measured after 12 hrs by Western blot analysis; format: cell-based; conditions: dose 10-25 µM; in short: as §1
# [16] = target: T1, Signal transducer and activator of transcription 3; experiment: Inhibition of STAT3 in human SB-590885-resistant 451Lu cells assessed as reduction in STAT3 transcriptional activity measured after 12 hrs by Dual-luciferase reporter gene assay
# In short: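 Cells co-transfected with inducible STAT3-responsive firefly luciferase and constitutive Renilla luciferase constructs (40:1) using Lipofectamine 3000. After 48 h, dose series in DMSO vehicle applied for 12 h, followed by dual-luciferase readout. Firefly signal normalized to Renilla and compared with untreated cells. Run in triplicate; IC50 taken from dose–response curves.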
# [17] = Antiproliferative activity against human SB-590885-resistant 451Lu cells assessed as reduction in cell viability measured after 48 hrs by MTS assay; format: functional; conditions: Homo sapiens, 451Lu, 48 h; read-out: IC50
# In short: (§2)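 Melanoma lines were grown in RPMI-1640 with Glutamax at 37 °C and 5% CO2. The resistant 451 Lu-R and MEL 1617-R sublines were maintained with 1 µM PLX4720. Cells were incubated with vehicle or inhibitor over a dose range, and viability was read by MTS assay in triplicate.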
# [18] = Antiproliferative activity against human SB-590885-resistant MEL1617 cells assessed as reduction in cell viability measured after 48 hrs by MTS assay; format: functional, cell-based; conditions: Homo sapiens, MEL1617, 48 h; read-out: IC50; in short: as §2
IC50 [3],inhibition [3],inhibition [4],inhibition [5],inhibition [6],inhibition [9],inhibition [10],inhibition [11],inhibition [12],inhibition [13],inhibition [14],inhibition [15],IC50 [16],Structure (SMILES),inhibition of growth at 10 µM (MOLT-4),IC50 (HFF),IC50 (A-375 [1]),Drug metabolism [2],Activity (A-375 [7]),Activity (A-375 [8]),IC50 [17],other results
0.25 µM,Dose-dependent effect,inactive,inactive,inactive,Dose-dependent effect,Dose-dependent effect,Dose-dependent effect,Dose-dependent effect,Dose-dependent effect,Active,Active,17 µM,C=CCn1c(SCC(=O)Nc2ccc(/C(C)=N\O)cc2)nnc1-c1cc(-c2ccc(Cl)cc2)nc2ccccc12,100%,200 µM,1.9 µM,30%,61.1%,Dose-dependent effect,47 µM,IC50 [18]: 54.1 µM
0.32 µM,Dose-dependent effect,inactive,inactive,inactive,Dose-dependent effect,Dose-dependent effect,Dose-dependent effect,Dose-dependent effect,Dose-dependent effect,Active,Active,4.7 µM,C=CCn1c(SCC(=O)Nc2ccc(/C(C)=N\O)cc2)nnc1-c1cc(-c2ccccc2)nc2ccccc12,76%,54.4 µM,7.7 µM,30%,75.4%,Dose-dependent effect,7.8 µM,IC50 [18]: 10.8 µM

# From ChEMBL document CHEMBL4715843, “NO-releasing STAT3 inhibitors suppress BRAF-mutant melanoma growth” (Eur J Med Chem, 2020)
